Assay results pooled from the literature.
Target: Serine/threonine-protein kinase 17A (STK17A, Homo sapiens, UniProt Q9UEE5)
Observed: enzyme activity
Sequence (Q9UEE5 1-414, as in one of the studies): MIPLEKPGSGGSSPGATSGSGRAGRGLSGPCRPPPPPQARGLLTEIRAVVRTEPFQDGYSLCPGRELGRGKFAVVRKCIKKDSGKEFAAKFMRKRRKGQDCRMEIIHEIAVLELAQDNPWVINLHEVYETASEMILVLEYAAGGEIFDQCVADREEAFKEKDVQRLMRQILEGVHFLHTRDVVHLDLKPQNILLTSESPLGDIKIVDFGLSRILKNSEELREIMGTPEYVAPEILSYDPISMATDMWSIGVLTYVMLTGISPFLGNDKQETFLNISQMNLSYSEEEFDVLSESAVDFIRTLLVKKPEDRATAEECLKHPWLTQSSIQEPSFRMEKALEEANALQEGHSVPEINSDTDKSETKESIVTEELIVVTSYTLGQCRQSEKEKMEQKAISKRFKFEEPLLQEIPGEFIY

SMILES | assay | setting | remaining activity [%]
O=C(Nc1cnn(-c2csc(C(=O)NC3COC3)c2)c1)Nc1ccccc1Cl | inhibitor | 5 µM | 98.4
NS(=O)(=O)c1ccc(CNc2nc(Nc3cccc(CN4CCOCC4)c3)ncc2C2CC2)cc1 | inhibitor, radiometric | 1 µM | 108
Cc1cnc(NC2CCOCC2)nc1-n1cnc(C(=O)NC(CN)c2cc(F)cc(Cl)c2)c1 (centres unmarked) | inhibitor, radiometric | 1 µM | 100
CC(C)(C)c1nc2c(s1)c1nc(N)ncc1c1ccc(NS(=O)(=O)c3c(F)cccc3F)c(F)c12 | inhibitor, radiometric | 1 µM | 80
Cc1nn(CC(F)(F)F)cc1Nc1ncc(C2CC2)c(NCc2ccc(S(N)(=O)=O)cc2)n1 | inhibitor, radiometric | 1 µM | 105
CCCOc1ccc(OC)c(F)c1C(=O)c1ccc(C(=O)N[C@@H]2CNC[C@H]2NC(=O)c2ccc3[nH]ncc3c2)cc1 | inhibitor | 10 µM | 7
CCN(CC)c1ccc(C2=NNC(=O)CC2C)cc1[N+](=O)[O-] (centres unmarked) | inhibitor | 10 µM | 100
O=c1cc(-c2cccc3c2Sc2ccccc2S3)oc(N2CCOCC2)c1 | inhibitor | 0.5 µM | 98.2
Cc1ccc(C(=O)Nc2ccc(CN3CCN(C)CC3)c(C(F)(F)F)c2)cc1C#Cc1cnc2cccnn12 | – | 23.5 nM | 100
O=C(Nc1cnn(-c2csc(C(=O)NC3COC3)c2)c1)Nc1c(F)cccc1Cl | inhibitor | 5 µM | 89.4
Cc1nn(CC(F)(F)F)cc1Nc1ncc(Br)c(NCCc2cnc[nH]2)n1 | inhibitor, radiometric | 1 µM | 63
CC(C)(O)[C@H]1CC[C@H](Nc2ccc3ncc(-c4cccc(C(F)(F)F)c4)n3n2)CC1 | inhibitor | 1 µM | 106
COc1cc(Cl)c(C(=O)N[C@@H](CN[C@H]2CC[C@@H](N)CC2)Cc2ccc(C#N)cc2)cc1-c1ccc(CN[C@H](C)c2ccc(C)cc2)o1 | inhibitor | 1 µM | 70
Cc1nn(CC(F)(F)F)cc1Nc1ncc(Br)c(NCc2ccc(S(N)(=O)=O)cc2)n1 | inhibitor, radiometric | 1 µM | 93
